Measurements published in ChEMBL document CHEMBL2176974, “A bactericidal guanidinomethyl biaryl that alters the dynamics of bacterial FtsZ polymerization” (J Med Chem, 2012).
≈ marks a conversion by molar mass, not a printed value. Calls of active or inactive are those of the source. The calls are words filed in the database; no cut-off is given here.

What was measured:
Escherichia coli [1] = assay: Antimicrobial activity against Escherichia coli N43 expressing AcrAB efflux pump mutant incubated for 24 hrs by broth microdilution method; type: functional; conditions: N43, 24 h
Escherichia coli [2] = assay: Antimicrobial activity against Escherichia coli W4573 incubated for 24 hrs by broth microdilution method; type: functional; conditions: W4573, 24 h
Outline: (§1)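 CLSI broth microdilution. Log-phase bacteria at 10⁵ CFU/mL were exposed to 2-fold serial dilutions (64 to 0.016 μg/mL) in cation-adjusted Mueller-Hinton broth, 5% defibrinated sheep blood added for Streptococcus. Incubated aerobically 24 h at 37 °C. Growth read as OD600; MIC taken as the lowest concentration giving 90% growth inhibition.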

Escherichia coli [3] = assay: Antimicrobial activity against ESBL producing Escherichia coli ATCC BAA-201 expressing TEM3 lactamase incubated for 24 hrs by broth microdilution method; type: functional; conditions: ATCC BAA-201, 24 h; outline: as §1
Enterococcus faecalis [4] = assay: microbe, parasite or virus in culture; type: functional; conditions: ATCC 51575, 24 h
Enterococcus faecalis [5] = assay: microbe, parasite or virus in culture; type: functional; conditions: ATCC 19433, 24 h
Staphylococcus aureus [6] = assay: Antimicrobial activity against methicillin-resistant Staphylococcus aureus Mu3 incubated for 24 hrs by broth microdilution method; type: functional; conditions: Mu3, 24 h
Staphylococcus aureus [7] = assay: microbe, parasite or virus in culture; type: functional; conditions: ATCC 33591, 24 h
Staphylococcus aureus [8] = assay: microbe, parasite or virus in culture; type: functional; conditions: ATCC 49951, 24 h
Staphylococcus aureus [9] = assay: microbe, parasite or virus in culture; type: functional; conditions: 8325-4, 24 h
Enterococcus faecalis [10] = assay: Stimulation of Enterococcus faecalis FtsZ self-polymerization at 40 ug/mL by microtiter plate-based light scattering assay
Outline: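 Purified E. faecalis FtsZ (10 μM) mixed with compound (0–40 μg/mL) and 1 mM GTP in 50 mM Tris-HCl pH 7.4, 50 mM KCl, 2 mM magnesium acetate, 10 mM CaCl2. Polymerization followed continuously as light scattering (A340) at 25 °C over 400 min.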

[11] = target: T1, Cell division protein FtsZ (Escherichia coli K-12) (UniProt P0A9A6); assay: Stimulation of Escherichia coli FtsZ self-polymerization at 40 ug/mL by microtiter plate-based light scattering assay
T1 sequence (whole entry): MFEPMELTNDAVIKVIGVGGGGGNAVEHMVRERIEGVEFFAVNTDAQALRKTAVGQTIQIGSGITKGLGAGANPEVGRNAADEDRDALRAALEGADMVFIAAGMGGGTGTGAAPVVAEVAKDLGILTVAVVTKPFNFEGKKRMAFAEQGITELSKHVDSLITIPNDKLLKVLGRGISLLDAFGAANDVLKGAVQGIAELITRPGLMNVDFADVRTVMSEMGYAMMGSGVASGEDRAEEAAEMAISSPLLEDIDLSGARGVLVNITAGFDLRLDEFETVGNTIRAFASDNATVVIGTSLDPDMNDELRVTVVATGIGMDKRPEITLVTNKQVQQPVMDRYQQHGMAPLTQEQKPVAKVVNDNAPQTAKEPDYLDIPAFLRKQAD

[12] = target: T2, Cell division protein FtsZ (Staphylococcus aureus) (UniProt P0A031); assay: Stimulation of Staphylococcus aureus FtsZ self-polymerization at 40 ug/mL by microtiter plate-based light scattering assay
T2 sequence (whole entry): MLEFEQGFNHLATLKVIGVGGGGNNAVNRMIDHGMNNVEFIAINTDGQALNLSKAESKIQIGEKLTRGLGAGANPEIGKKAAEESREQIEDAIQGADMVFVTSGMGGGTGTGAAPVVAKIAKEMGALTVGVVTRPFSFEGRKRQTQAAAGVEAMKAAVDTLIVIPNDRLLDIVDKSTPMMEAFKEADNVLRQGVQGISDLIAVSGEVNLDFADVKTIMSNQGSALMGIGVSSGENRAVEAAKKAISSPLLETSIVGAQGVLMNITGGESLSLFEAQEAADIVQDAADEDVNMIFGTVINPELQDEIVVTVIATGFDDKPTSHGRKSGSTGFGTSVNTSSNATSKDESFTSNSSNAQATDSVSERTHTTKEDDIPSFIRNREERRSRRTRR

[13] = target: T3, Cell division protein FtsZ (Staphylococcus aureus, UniProt P0A031); assay: Binding affinity to Staphylococcus aureus FtsZ expressed in Escherichia coli BL21 (DE3) at 25 degC by fluorescence anisotropy assay
T3 sequence (P0A031 whole entry): T2 sequence (whole entry)
Outline: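 Intrinsic compound fluorescence anisotropy. Compound at 5 μM was titrated with 0–25 μM FtsZ in 50 mM Tris·HCl pH 7.4, 50 mM KCl, 2 mM magnesium acetate. Samples were incubated 5 min at 25 °C, excited at 245 nm with emission at 318 nm, and G-corrected. Runs were in triplicate and averaged. Kd was obtained by nonlinear least-squares fit. SaFtsZ was expressed in E. coli BL21(DE3) and purified by ammonium sulfate, MonoQ and Superdex-200.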

[14] = target: T4, Cell division protein FtsZ (Escherichia coli K-12, UniProt P0A9A6); assay: Binding affinity to Escherichia coli FtsZ at 25 degC by fluorescence anisotropy assay
T4 sequence (P0A9A6 whole entry): T1 sequence (whole entry)

[15] = Binding affinity to Enterococcus faecalis FtsZ at 25 degC by fluorescence anisotropy assay
Staphylococcus aureus [16] = assay: microbe, parasite or virus in culture; type: functional; conditions: 8325-4, 24 h; remark: listed apart in the source
Enterococcus faecalis [17] = assay: Binding affinity to Enterococcus faecalis FtsZ by fluorescence anisotropy BoGTPgammaS competition assay
Outline: (§2)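 Competition with fluorescent BoGTPγS. BoGTPγS (1 μM final) was mixed with 5 μM FtsZ and compound or unlabeled GTP at 0–40 μM. Buffer was 50 mM Tris·HCl pH 7.4, 50 mM KCl, 2 mM magnesium acetate. After 5 min at 25 °C, anisotropy was read at excitation 488 nm and emission 510 nm, in triplicate and averaged.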

[18] = target: T1, Cell division protein FtsZ (Escherichia coli K-12); assay: Binding affinity to Escherichia coli FtsZ by fluorescence anisotropy BoGTPgammaS competition assay; outline: as §2
[19] = target: T2, Cell division protein FtsZ (Staphylococcus aureus); assay: Binding affinity to Staphylococcus aureus FtsZ expressed in Escherichia coli BL21 (DE3) by fluorescence anisotropy BoGTPgammaS competition assay; outline: as §2
[20] = target: Tubulin beta chain (Sus scrofa) (UniProt P02554); assay: Stimulation of MAP-rich pig beta-tubulin polymerization at 25 ug/mL by microtiter plate-based light scattering assay
Sequence of Tubulin beta chain (Sus scrofa) (P02554 whole entry): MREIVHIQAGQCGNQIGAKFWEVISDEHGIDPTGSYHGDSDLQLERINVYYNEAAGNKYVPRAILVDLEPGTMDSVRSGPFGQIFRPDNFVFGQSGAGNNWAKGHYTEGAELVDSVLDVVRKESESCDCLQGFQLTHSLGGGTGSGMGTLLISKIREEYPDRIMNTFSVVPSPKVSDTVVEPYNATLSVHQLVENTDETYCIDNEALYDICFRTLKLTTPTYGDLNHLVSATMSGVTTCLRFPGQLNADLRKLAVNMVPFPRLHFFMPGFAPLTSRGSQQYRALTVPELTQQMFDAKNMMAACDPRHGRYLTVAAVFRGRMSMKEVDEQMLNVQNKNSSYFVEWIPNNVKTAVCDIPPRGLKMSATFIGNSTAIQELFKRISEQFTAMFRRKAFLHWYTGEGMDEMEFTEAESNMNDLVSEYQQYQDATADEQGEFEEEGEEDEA
Outline: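 MAP-rich porcine tubulin (70% β-tubulin, 30% MAPs) at 2 mg/mL with 1 mM GTP. Buffer was 80 mM PIPES·NaOH pH 7.0, 2 mM MgCl₂, 1 mM EGTA. Light scattering was followed as A340 continuously at 37 °C for 60 min, against a DMSO vehicle.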

CC(C)(C)c1ccc(-c2cc(CNC(=N)N)ncn2)cc1
MIC (Escherichia coli [1]): 32 µg/mL (≈ 113 µM)
MIC (Escherichia coli [2]): > 64 µg/mL
MIC (Escherichia coli [3]): > 64 µg/mL
MIC (Enterococcus faecalis [4]): > 64 µg/mL
MIC (Enterococcus faecalis [5]): > 64 µg/mL
MIC (Staphylococcus aureus [6]): 32 µg/mL (≈ 113 µM)
MIC (Staphylococcus aureus [7]): 64 µg/mL (≈ 226 µM)
MIC (Staphylococcus aureus [8]): 32 µg/mL (≈ 113 µM)
MIC (Staphylococcus aureus [9]): 64 µg/mL (≈ 226 µM)
Activity (Enterococcus faecalis [10]): inactive
Activity [11]: inactive
Activity [12]: inactive
Kd [13]: Not Active
Kd [14]: Not Active
Kd [15]: Not Active

CC[C@H]1OC(=O)[C@H](C)[C@@H](O[C@H]2C[C@@](C)(OC)[C@@H](O)[C@H](C)O2)[C@H](C)[C@@H](O[C@@H]2O[C@H](C)C[C@H](N(C)C)[C@H]2O)[C@](C)(O)C[C@@H](C)C(=O)[C@H](C)[C@@H](O)[C@]1(C)O [ERYTHROMYCIN]
MIC (Enterococcus faecalis [4]): > 64 µg/mL
MIC (Enterococcus faecalis [5]): 1 µg/mL (≈ 1.36 µM)
MIC (Staphylococcus aureus [6]): > 64 µg/mL
MIC (Staphylococcus aureus [7]): > 64 µg/mL
MIC (Staphylococcus aureus [8]): 0.25 µg/mL (≈ 0.341 µM)
MIC (Staphylococcus aureus [9]): 0.125 µg/mL (≈ 0.17 µM)
MBC (Staphylococcus aureus [16]): 32 µg/mL (≈ 43.6 µM)

Nc1nc(=O)c2ncn([C@@H]3O[C@H](COP(=O)(O)OP(=O)(O)OP(=O)(O)O)[C@@H](O)C3O)c2[nH]1 (single isomer, unassigned)
Activity (Enterococcus faecalis [17]): Dose-dependent effect
Activity [18]: Dose-dependent effect
Activity [19]: Dose-dependent effect

CN[C@H](CC(C)C)C(=O)N[C@H]1C(=O)N[C@@H](CC(N)=O)C(=O)N[C@H]2C(=O)N[C@H]3C(=O)N[C@H](C(=O)N[C@H](C(=O)O)c4cc(O)cc(O)c4-c4cc3ccc4O)[C@H](O)c3ccc(c(Cl)c3)Oc3cc2cc(c3O[C@@H]2O[C@H](CO)[C@@H](O)[C@H](O)[C@H]2O[C@H]2C[C@](C)(N)[C@H](O)[C@H](C)O2)Oc2ccc(cc2Cl)[C@H]1O.Cl [VANCOMYCIN HYDROCHLORIDE]
MIC (Enterococcus faecalis [4]): > 64 µg/mL
MIC (Enterococcus faecalis [5]): 1 µg/mL
Activity (Enterococcus faecalis [10]): inactive
MBC (Staphylococcus aureus [16]): 1 µg/mL

NCC[C@H](O)C(=O)N[C@@H]1C[C@H](N)[C@@H](O[C@H]2O[C@H](CN)[C@@H](O)[C@H](O)[C@H]2O)[C@H](O)[C@H]1O[C@H]1O[C@H](CO)[C@@H](O)[C@H](N)[C@H]1O.O=S(=O)(O)O
MIC (Escherichia coli [1]): 1 µg/mL
MIC (Escherichia coli [2]): 2 µg/mL
MIC (Escherichia coli [3]): > 64 µg/mL

CC(=O)O[C@H]1C(=O)[C@@]2(C)[C@H]([C@H](OC(=O)c3ccccc3)[C@]3(O)C[C@H](OC(=O)[C@H](O)[C@@H](NC(=O)c4ccccc4)c4ccccc4)C(C)=C1C3(C)C)[C@]1(OC(C)=O)CO[C@@H]1C[C@@H]2O
Activity [20]: Active

Cc1onc(-c2ccccc2Cl)c1C(=O)N[C@@H]1C(=O)N2[C@@H]1SC(C)(C)[C@@H]2C(=O)[O-].[Na+] [OXACILLIN SODIUM SALT]
MIC (Enterococcus faecalis [4]): 64 µg/mL
MIC (Enterococcus faecalis [5]): 8 µg/mL
MIC (Staphylococcus aureus [6]): > 64 µg/mL
MIC (Staphylococcus aureus [7]): > 64 µg/mL
MIC (Staphylococcus aureus [8]): 0.25 µg/mL
MIC (Staphylococcus aureus [9]): 0.063 µg/mL
Activity [12]: inactive
